Reference: ChEMBL document CHEMBL1124441, “Synthesis of congeners and prodrugs. 3. Water-soluble prodrugs of taxol with potent antitumor activity” (1989)

Experiments:
Assay type in all cases: functional, Mus musculus
Conditions in all cases: route intraperitoneal
[1] = system: B16; experiment: (§1) Difference in body weight in grams between test and control animals at a dose of 40 mg/kg intraperitoneally
Outline: (§2)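 B16 melanoma system: 10⁶ tumor cells inoculated ip on day 0. Drug given ip once daily for 9 days (Q01Dx09) starting day 1, dose as mg/kg body weight per injection. Read-out is the body-weight difference in grams, treated minus control animals. Early deaths, taken as toxicity, are scored on day 4.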

[2] = system: B16; experiment: Antitumor activity in B16 Melanoma system animals is indicated by survivors on day 4 at a dose of 2.5 mg/kg intraperitoneally; parameters: reference not given here
Outline: (§3)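 B16 melanoma, 10^6 cells inoculated ip on day 0. Ip treatment started day 1, schedule Q01Dx09 (one dose daily for 9 days). The score is live animals on day 4 over total animals; early deaths are taken as drug toxicity.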

[3] = system: B16; experiment: (§4) Difference in body weight in grams between test and control animals at a dose of 5 mg/kg intraperitoneally; outline: as §2
[4] = system: B16; experiment: (§5) Difference in body weight in grams between test and control animals at a dose of 10 mg/kg intraperitoneally; outline: as §2
[5] = system: B16; experiment: Percent of median lifetime of test animals divided by the median lifetime of control animals at a dose of 10 mg/kg intraperitoneally
Outline: (§6)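 B16 melanoma inoculated ip (10⁶ cells) on day 0. Daily ip treatment for 9 days (Q01Dx09) begins day 1, dosed per injection in mg/kg. %T/C is the median lifespan of treated animals divided by that of tumored untreated controls, ×100. Cures are animals alive on the last test day. Toxic deaths are assessed on day 4.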

[6] = system: B16; experiment: Antitumor activity in B16 Melanoma system animals is indicated by survivors on day 4 at a dose of 5 mg/kg intraperitoneally; outline: as §3
[7] = system: B16; experiment: Percent of median lifetime of test animals divided by the median lifetime of control animals at a dose of 40 mg/kg intraperitoneally; outline: as §6
[8] = system: B16; experiment: Percent of median lifetime of test animals divided by the median lifetime of control animals at a dose of 5 mg/kg intraperitoneally; outline: as §6
[9] = system: B16; experiment: Antitumor activity in B16 Melanoma system animals is indicated by survivors on day 4 at a dose of 20 mg/kg intraperitoneally; parameters: reference not given here; outline: as §3
[10] = system: B16; experiment: Percent of median lifetime of test animals divided by the median lifetime of control animals at a dose of 2.5 mg/kg intraperitoneally; outline: as §6
[11] = system: B16; experiment: Antitumor activity in B16 Melanoma system animals is indicated by survivors on day 4 at a dose of 40 mg/kg intraperitoneally; outline: as §3
[12] = system: B16; experiment: Antitumor activity in B16 Melanoma system animals is indicated by survivors on day 4 at a dose of 10 mg/kg intraperitoneally; parameters: reference not given here; outline: as §3
[13] = system: B16; experiment: (§7) Difference in body weight in grams between test and control animals at a dose of 20 mg/kg intraperitoneally; outline: as §2
[14] = system: B16; experiment: (§8) Difference in body weight in grams between test and control animals at a dose of 2.5 mg/kg intraperitoneally; outline: as §2
[15] = system: B16; experiment: Percent of median lifetime of test animals divided by the median lifetime of control animals at a dose of 20 mg/kg intraperitoneally; outline: as §6
[16] = system: B16; experiment: Difference in body weight in grams between test and control animals at a dose of 44 mg/kg intraperitoneally; outline: as §2
[17] = system: B16; experiment: Percent of median lifetime of test animals divided by the median lifetime of control animals at a dose of 11 mg/kg intraperitoneally; outline: as §6
[18] = system: B16; experiment: Antitumor activity in B16 Melanoma system animals is indicated by survivors on day 4 at a dose of 5.5 mg/kg intraperitoneally; outline: as §3
[19] = system: B16; experiment: Difference in body weight in grams between test and control animals at a dose of 5.5 mg/kg intraperitoneally; outline: as §2
[20] = system: B16; experiment: Difference in body weight in grams between test and control animals at a dose of 2.75 mg/kg intraperitoneally; outline: as §2
[21] = system: B16; experiment: Difference in body weight in grams between test and control animals at a dose of 22 mg/kg intraperitoneally; outline: as §2
[22] = system: B16; experiment: Percent of median lifetime of test animals divided by the median lifetime of control animals at a dose of 22 mg/kg intraperitoneally; outline: as §6
[23] = system: B16; experiment: Antitumor activity in B16 Melanoma system animals is indicated by survivors on day 4 at a dose of 2.75 mg/kg intraperitoneally; outline: as §3
[24] = system: B16; experiment: Difference in body weight in grams between test and control animals at a dose of 11 mg/kg intraperitoneally; outline: as §2
[25] = system: B16; experiment: Percent of median lifetime of test animals divided by the median lifetime of control animals at a dose of 44 mg/kg intraperitoneally; outline: as §6
[26] = system: B16; experiment: Antitumor activity in B16 Melanoma system animals is indicated by survivors on day 4 at a dose of 44 mg/kg intraperitoneally; outline: as §3
[27] = system: B16; experiment: Antitumor activity in B16 Melanoma system animals is indicated by survivors on day 4 at a dose of 22 mg/kg intraperitoneally; outline: as §3
[28] = system: B16; experiment: Antitumor activity in B16 Melanoma system animals is indicated by survivors on day 4 at a dose of 11 mg/kg intraperitoneally; outline: as §3
[29] = system: B16; experiment: Percent of median lifetime of test animals divided by the median lifetime of control animals at a dose of 5.5 mg/kg intraperitoneally; outline: as §6
[30] = system: B16; experiment: Percent of median lifetime of test animals divided by the median lifetime of control animals at a dose of 2.75 mg/kg intraperitoneally; outline: as §6
[31] = system: MX1; experiment: as §4
[32] = system: B16; experiment: Antitumor activity in B16 Melanoma system animals is indicated by survivors on day 4 at a dose of 1.2 mg/kg intraperitoneally; outline: as §3
[33] = system: B16; experiment: Percent of median lifetime of test animals divided by the median lifetime of control animals at a dose of 1.25 mg/kg intraperitoneally; outline: as §6
[34] = system: MX1; experiment: as §7
[35] = system: MX1; experiment: as §8
[36] = system: MX1; experiment: as §1
[37] = system: MX1; experiment: as §5
[38] = system: B16; experiment: Difference in body weight in grams between test and control animals at a dose of 1.2 mg/kg intraperitoneally
Outline: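 B16 melanoma, 10^6 cells ip on day 0, then ip dosing from day 1, once daily for 9 days (Q01Dx09). The value is the body-weight difference in grams, treated minus tumored control animals.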

## CC(=O)OC1C(=O)[C@@]2(C)[C@H]([C@H](OC(=O)c3ccccc3)[C@]3(O)CC(OC(=O)C(OC(=O)CCC(=O)O)C(NC(=O)c4ccccc4)c4ccccc4)C(C)=C1C3(C)C)[C@]1(OC(C)=O)CO[C@@H]1C[C@@H]2O (stereo not given in full)
[1]
  Weight difference: 0 g
[2]
  Activity: 10
[3]
  Weight difference: 0.4 g
[4]
  Weight difference: 0.4 g
[5]
  T/C: 159%
[6]
  Survivors on day 4: 10
[7]
  T/C: 185%
[8]
  T/C: 154%
[9]
  Activity: 10
[10]
  T/C: 119%
[11]
  Activity: 10
[12]
  Activity: 10
[13]
  Weight difference: 0 g
[14]
  Weight difference: 0 g
[15]
  T/C: 154%

## CC(=O)OC1C(=O)[C@]2(C)[C@@H](OC(=O)CCC(=O)O)C[C@H]3OC[C@@]3(OC(C)=O)[C@H]2[C@H](OC(=O)c2ccccc2)[C@]2(O)CC(OC(=O)C(OC(=O)CCC(=O)O)C(NC(=O)c3ccccc3)c3ccccc3)C(C)=C1C2(C)C (stereo not given in full)
[16]
  Weight difference: 0 g
[17]
  T/C: 124%
[18]
  Activity: 10
[19]
  Weight difference: -0.3 g
[20]
  Weight difference: -0.3 g
[21]
  Weight difference: 0.3 g
[22]
  T/C: 105%
[23]
  Activity: 10
[24]
  Weight difference: 0.1 g
[25]
  T/C: 114%
[26]
  Activity: 10
[27]
  Activity: 10
[28]
  Activity: 10
[29]
  T/C: 113%
[30]
  T/C: 109%

## CC(=O)OC1C(=O)[C@@]2(C)[C@H]([C@H](OC(=O)c3ccccc3)[C@]3(O)CC(OC(=O)C(OC(=O)CCCC(=O)NCCCN(C)C)C(NC(=O)c4ccccc4)c4ccccc4)C(C)=C1C3(C)C)[C@]1(OC(C)=O)CO[C@@H]1C[C@@H]2O.Cl (stereo not given in full)
[2]
  Activity: 10
[31]
  Weight difference: 0.1 T-C
[32]
  Activity: 10
[3]
  Weight difference: 0.1 g
[33]
  T/C: 123%
[4]
  Weight difference: -0.1 g
[5]
  T/C: 352%
[6]
  Survivors on day 4: 10
[8]
  T/C: 188%
[9]
  Activity: 10
[10]
  T/C: 129%
[34]
  Weight difference: 0.3 T-C
[12]
  Activity: 10
[13]
  Weight difference: 0 g
[14]
  Weight difference: -0.1 g
[35]
  Weight difference: -0.6 T-C
[15]
  T/C: 352%
[36]
  Weight difference: -5.9 T-C
[37]
  Weight difference: -2.2 T-C
[38]
  Weight difference: -0.1 g
